An excerpt weighted towards active compounds, which were near 3.7% of everything screened.
GASC-1 inh – human JMJD2C demethylase inhibition. Q9H3R0. GST-JMJD2C(1-420) H3K9me3 demethylation, DELFIA europium. inhibition, % at 2.35 µM. 330,000 compounds, 0.069% hits. AID 2099;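 active = more than half of a compound's replicate wells show inhibition beyond 50%, single wells judged on their own value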;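 also: signal counts dimethyl H3K9 product captured on neutravidin plate; 0% = median of DMSO wells and 100% = 0.3 times that DMSO median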
Target sequence (Q9H3R0 1-420 limits assumed): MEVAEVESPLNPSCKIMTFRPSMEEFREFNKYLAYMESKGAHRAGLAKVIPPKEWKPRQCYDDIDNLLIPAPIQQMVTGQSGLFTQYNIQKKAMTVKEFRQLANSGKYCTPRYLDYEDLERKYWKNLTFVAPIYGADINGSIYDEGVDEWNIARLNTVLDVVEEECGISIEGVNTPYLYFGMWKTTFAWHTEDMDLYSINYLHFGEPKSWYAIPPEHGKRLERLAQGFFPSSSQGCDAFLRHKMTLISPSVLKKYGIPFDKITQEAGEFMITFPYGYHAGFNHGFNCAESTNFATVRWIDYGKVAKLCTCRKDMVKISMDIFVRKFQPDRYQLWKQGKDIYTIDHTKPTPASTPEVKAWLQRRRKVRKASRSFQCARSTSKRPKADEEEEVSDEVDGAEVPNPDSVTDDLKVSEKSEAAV
AHR activator – human AHR activation. P35869. AHR-responsive luciferase reporter cells, luminescence. activation, % at 5 µM. 320,000 compounds, 2.5% hits. AID 2796; in the data active = activation above about 47%;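 also: 0% = vehicle wells and 100% = reference agonist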
SR-BI uptake up – SR-BI HDL lipid transfer activation; AID 504775; 320,000 compounds, 0.096% hits; activation, % at 12.5 µM; CHO ldlA[mSR-BI] cells, DiI-HDL uptake fluorescence, 3 h; 100 = double the neutral-control signal;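 active = mean replicate activation of at least 60% and every replicate at or above 60%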;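 also: 0% = median plate neutral-control signal and 100% = twice that signal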
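Test system: SR-BI-overexpressing, LDLR-lacking CHO cells. Measured by: DiI fluorescence, bottom read. Medium: Ham's F12 with 0.5% BSA, HEPES 25 mM, pH 7.4. Timing: 3 h uptake period with compound, 37 °C.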
GAA850 FXN act – increases GAA850 frataxin promoter reporter activity | HEK293 lucGAA850 FXN promoter luciferase reporter, 24 h; percent of 10 µM SAHA response | 360,000 compounds, 0.56% hits | activation, % at 6 µM;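 active = activation above the average of all compounds screened plus 3 SD, cutoff fixed separately per campaign, cut at about 7.5% in these data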;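 also: 0% = DMSO wells and 100% = 10 µM SAHA wells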
SR-BI DiI inh – blocks mouse SR-BI lipid uptake from DiI-HDL | Q61009 | ldlA[mSR-BI] CHO cells, DiI-HDL uptake fluorescence, 3 h | inhibition, % at 12.5 µM | 320,000 compounds, 0.96% hits | AID 488896;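 active = mean replicate inhibition of at least 70% and a set share of replicates each scoring 70 or more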;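 also: 0% = median of neutral control wells and 100% = median of positive control wells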
AHR act confirm – confirmation of human aryl hydrocarbon receptor activators | shares compounds with AHR activator | 2,300 compounds, 87% hits | activation, % at 9 µM | human cells, AHR-responsive luciferase reporter, luminescence; in the data active = activation above about 49%;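 also: HepG2 hepatoma cells carrying a DRE-driven firefly luciferase reporter; 0% = vehicle wells and 100% = reference agonist wells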
PXR act counter – activates human PXR in AHR activator counter-screen | activation, % at 11.6 µM | cell-based PXR reporter, luciferase luminescence | shares compounds with AHR activator | 2,300 compounds, 88% hits | AID 434939; in the data active = activation above about 11%;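 also: human hepatoma DPX-2 cells expressing full-length human PXR; 0% = DMSO and 100% = reference agonist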
Numbers without * were called inactive; ? = inconclusive; / = no result shown.

SMILES	GASC-1 inh	AHR activator	SR-BI uptake up	GAA850 FXN act	SR-BI DiI inh	AHR act confirm	PXR act counter
O=C1/C(=C/c2cccs2)SC(=S)N1CCC(=O)N1CCCCC1CCO (stereo not given)	83	2	-8	1	8	/	/
Brc1ccc(-c2csc(-c3ccncc3)n2)cc1	5	101*	-7	3	7	102*	11*
OCCCNc1nc(-c2ccc(Cl)cc2)nc2ccccc12	0	88*	-50	3	50	104*	62*
CC(=O)c1c(C)[nH]c(C(=O)Nc2ccc(F)cc2F)c1C	40	98*	-19	1	19	131*	38*
O=C(Nc1ccc(Br)cc1)c1cnc[nH]1	-13	109*	8	4	-8	68*	18*
COc1ccc(NC(=O)CSc2nnc3c4c(nc(-c5ccccc5)n23)CC(C)(C)OC4)cc1	-9	109*	-26	1	26	4	25*
Cc1ccc(Nc2cc(C)nc(-c3ccccc3O)n2)cc1	0	43	-50	4	50	/	/
CCc1c2ccccc2nn1-c1ccccc1C(=O)C(C)=O	-1	1	4	0	-4	/	/
O=C(Nc1ccccc1C(=O)N/N=C/c1ccco1)c1ccccc1	6	127*	-1	-2	1	151*	18*
COc1ccc2c(C)nc(Nc3nc(-c4ccccc4)cc(=O)[nH]3)nc2c1	-4	38	-78	-5	78*	/	/
CCOC(=O)N1CCN(C(=O)Cn2nc(C)n3nc(-c4ccc(OC)cc4)cc3c2=O)CC1	2	0	-34	4	34	/	/
COCCN(CCOC)c1nc(-c2ccc(Cl)cc2)nc2ccccc12	-9	118*	-29	0	29	83*	70*
CN(C)c1nc(-c2ccccc2)nnc1C(F)(F)F	-9	96*	-3	1	3	114*	25*
COc1ccccc1C(=O)C1CCCN(C(=O)c2cccc(-n3cccn3)c2)C1 (stereo not given)	-4	7	/	2	/	/	/
c1ccc(-n2nc3c(ccc4cnnc43)[nH]2)cc1	4	131*	-18	6	18	149*	26*
COc1ccc(S(=O)(=O)N(C)C)cc1NC(=O)c1ccc2c(c1)NC(=O)C(C)S2 (stereo not given)	5	3	-13	1	13	/	/
CNc1nc(-c2c(C)n(C)c3ccc(OC)cc23)cs1	-28	30	-8	0	8	/	/
C/C(=N\Nc1nc(C)cc(-c2ccccc2)n1)c1cccc(N)c1	-7	49*	-20	0	20	/	/
COC(=O)C(Cc1ccccc1)NC(=O)CCCC(=O)NCc1cccc(OC)c1 (stereo not given)	-2	-1	-8	1	8	/	/
CN1CCC(C(=O)C(=O)O)C1=O (stereo not given)	/	/	19	2	-19	/	/
CCOC(=O)c1[nH]c2cc3c(cc2c1NC(=O)CN1CCCCC1C)OCO3 (stereo not given)	-10	97*	/	/	/	92*	182*
CCN(CC)C(=O)CSc1nnc(-c2cc(-c3ccc(Cl)cc3)nc3ccccc23)o1	-205	10	-51	1	51	/	/
O=C(CN1C(=O)/C(=C/c2ccccc2)SC1=S)Nc1cccnc1	0	7	3	2	-3	/	/
Cc1c(Cl)cccc1NC(=S)NC1CCCC1	?	-1	23	1	-23	/	/
N/C(=N\c1nc2c(c(=O)[nH]1)CCCC2)Nc1ccccc1Sc1ccccc1	?	1	-38	3	38	/	/
Fc1ccccc1COc1ccc(C(=S)N2CCCC2)cc1	9	-6	-22	3	22	/	/
O=c1[nH]c(CN2CCc3ccccc3C2)nc2ccccc12	4	85*	1	3	-1	100*	67*
Cc1ccc(NC(=S)c2nc3ccccc3[nH]2)c(C)c1	-2	94*	-62	4	62	84*	/
Cc1sc2nc(CSc3ccc([N+](=O)[O-])c(C(F)(F)F)c3)[nH]c(=O)c2c1C	6	83*	-7	1	7	76*	32*

Screening results (PubChem)
